From ChEMBL document CHEMBL1817603, “Antibacterial polyketides from the jellyfish-derived fungus Paecilomyces variotii” (2011)
Values after ≈ are worked out from the molar mass of the structure shown.

Key:
Type in all cases: functional
Vibrio parahaemolyticus = assay: Antimicrobial activity against multidrug-resistant Vibrio parahaemolyticus 7001 after 24 hrs by microtiter plate based MIC assay; details: Vibrio parahaemolyticus, 7001, 24 h
Outline: (§1)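 Broth microdilution MIC in LB broth. Compounds were twofold serially diluted in 0.5% MeOH, and reference antibiotics were diluted from 40 to 0.31 μg/mL per well. The bacterial inoculum was adjusted by turbidity at 600 nm to a 0.5 McFarland standard. Test solution was added at one part to nine parts culture, then incubated at 36 °C for 24 h. The assay was run in triplicate, with vehicle-matched blank growth controls.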

Staphylococcus aureus [1] = assay: Antimicrobial activity against methicillin-resistant Staphylococcus aureus 3089 after 24 hrs by microtiter plate based MIC assay; details: Staphylococcus aureus, 3089, 24 h; outline: as §1
Staphylococcus aureus [2] = assay: Antimicrobial activity against Staphylococcus aureus SG 511 after 24 hrs by microtiter plate based MIC assay; details: SG 511, 24 h; outline: as §1

SMILES | MIC (Vibrio parahaemolyticus) [µg/mL] | MIC (Staphylococcus aureus [1]) [µg/mL] | MIC (Staphylococcus aureus [2]) [µg/mL]
C[C@H]1COc2c(N3CCN(C)CC3)c(F)cc3c(=O)c(C(=O)O)cn1c23.C[C@H]1COc2c(N3CCN(C)CC3)c(F)cc3c(=O)c(C(=O)O)cn1c23.O [LEVOFLOXACIN] | 0.156 |  | 
CCCCCCCC[C@@H]1OC(=O)c2c(O)cccc21 [PAECILOCIN A] | > 40 | > 40 | > 40
CCCCCCCC[C@]1(OC)O[C@H](OC)c2c(O)cccc21 [PAECILOCIN B] | > 40 | 20 (≈ 64.8 µM) | 5 (≈ 16.2 µM)
CCCCCCCC[C@]1(OC)O[C@@H](OC)c2c(O)cccc21 [PAECILOCIN C] | > 40 | 40 (≈ 130 µM) | 20 (≈ 64.8 µM)
CN(C)[C@@H]1C(O)=C(C(N)=O)C(=O)[C@@]2(O)C(O)=C3C(=O)c4c(O)cccc4[C@@](C)(O)[C@H]3C[C@@H]12 [TETRACYCLINE] |  |  | 1.25 (≈ 2.81 µM)
CN[C@H](CC(C)C)C(=O)N[C@H]1C(=O)N[C@@H](CC(N)=O)C(=O)N[C@H]2C(=O)N[C@H]3C(=O)N[C@H](C(=O)N[C@H](C(=O)O)c4cc(O)cc(O)c4-c4cc3ccc4O)[C@H](O)c3ccc(c(Cl)c3)Oc3cc2cc(c3O[C@@H]2O[C@H](CO)[C@@H](O)[C@H](O)[C@H]2O[C@H]2C[C@](C)(N)[C@H](O)[C@H](C)O2)Oc2ccc(cc2Cl)[C@H]1O [VANCOMYCIN] |  | 0.625 (≈ 0.431 µM) | 
